Screening results from PubChem BioAssay.
A selection: hits, their analogues and other compounds. The true share with any hit is near 2%.
TCR-CD3 inh = human TCR-CD3 binding inhibition | TAMRA-labeled TCR probe fluorescence, biochemical | inhibition, % at 9.4 µM | 360,000 tested, 0.37% active | AID 651800; in the data active = inhibition above about 19%;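 also: recombinant mutant TCR 2C K166C tagged with TAMRA read by polarization; 0% = receptor in buffer alone and 100% = receptor with positive control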
MBD2 DNA inh = MBD2-methylated oligo binding inhibition; TR-FRET, MBD2 binding to methylated oligonucleotide; Q9UBB5; inhibition, % at 4.4 µM; 370,000 tested, 0.31% active; in the data active = inhibition above about 13%
UHRF1 MBD2 ctr = blocks human UHRF1 binding to methylated DNA; 370,000 tested, 0.75% active; Q96T88; UHRF1 binding to methylated oligo, TR-FRET; inhibition, % at 4.4 µM; in the data active = inhibition above about 21%;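 also: UHRF1 SRA domain binding a hemimethylated CpG hairpin DNA probe; 0% = median of test compound wells and 100% = reference inhibitor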
ASAP1 GAP inh = inhibitors of human ASAP1 ArfGAP activity | 360,000 tested, 0.19% active | inhibition, % at 16.5 µM | ASAP1-stimulated ARF1 GTP hydrolysis, GDP FP detection | Q9ULH1 | AID 624377; in the data active = inhibition above about 25%;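 also: 0% = vehicle with enzyme and substrate and 100% = no enzyme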
LEDGF integ inh = blocks HIV-1 LEDGF/p75-dependent DNA integration; TR-FRET IN-LEDGF/p75 DNA integration, Eu/Cy5; inhibition, % at 3.7 µM; 370,000 tested, 0.64% active;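 active = inhibition above the screen-wide mean plus 3 SD, cut at about 13% in these data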;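 also: signal is the Cy5 over europium emission ratio at 671 and 618 nm; 0% = plate median of compound wells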
ARFGAP1 inhibitor = inhibitors of rat ARFGAP1. Arfgap1-stimulated ARF1 GTP hydrolysis, GDP FP detection. inhibition, % at 16.5 µM. 360,000 tested, 0.26% active. AID 651572;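 active = inhibition above a per-plate limit, mean inhibition of low control wells plus 3 SD, cut at about 25% in these data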;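 also: 0% = DMSO wells with enzyme and 100% = wells lacking Arfgap1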
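System: truncated rat Arfgap1 GAP domain / Medium: HEPES-based buffer, pH 7.5 / Also added: N-terminally truncated human ARF1-GTP substrate / Incubation: enzyme reaction 120 min at 25 °C after 20 min preincubation / Measured by: FP of antibody-bound GDP Alexa 633 tracer, ex 620/em 688 nm / Replicates: singlicate, each compound tested once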
* hit, by the source's call; . = no result given.

SMILES	TCR-CD3 inh	MBD2 DNA inh	UHRF1 MBD2 ctr	ASAP1 GAP inh	LEDGF integ inh	ARFGAP1 inhibitor
CCN(CC)CCNC(=O)c1ccc(NC(=O)CC(NC(=O)c2ccccc2Cl)c2ccccc2)cc1 (configuration not stated)	4	5	0	-4	-3	0
O=C(/C=C/c1ccccc1)NC(NC(=S)Nc1ccc(Cl)cc1)C(Cl)(Cl)Cl (configuration not stated)	26*	2	-2	12	-3	2
O=C(C1CCC1)N1CCc2cc(S(=O)(=O)N3CCCC3)ccc21	.	-1	0	.	0	.
COc1ccc(Cn2c(SCC(=O)NCc3ccco3)nc3ccsc3c2=O)cc1	5	-4	5	-6	21*	-3
C=CC[C@H](CC(=O)N[C@H](CO)Cc1ccccc1)C(=O)N[C@@H](COC(=O)[C@@H](CC=C)Cc1ccc(F)cc1)Cc1c[nH]c2ccccc12	-1	-2	0	15	3	6
CC1CCCC(C)N1/N=C/c1ccc(N(C)C)cc1 (configuration not stated)	-2	3	24*	0	1	2
C/C(=N/NC(=O)C1CC1(c1ccccc1)c1ccccc1)c1cccs1 (configuration not stated)	5	-1	-4	9	3	-10
O=C(CS(=O)CC(=O)N(c1ccccc1)C(C(=O)NC1CCCCC1)c1ccco1)Nc1ccc(F)cc1 (configuration not stated)	4	4	0	-1	-3	-3
COCC(=O)N[C@H]1C=C[C@@H](CC(=O)OC)O[C@@H]1CO	2	1	-2	10	1	6
C=CCN(Cc1ccc2c(c1)OCO2)C(C#CC1CC1)C(C)C (configuration not stated)	.	1	0	.	-1	.
C[C@@H]1CN([C@H](C)CO)S(=O)(=O)c2ccc(Br)cc2O[C@@H]1CN(C)Cc1ccc(-c2ccccc2)cc1	-4	13	21*	10	-5	14
COc1ccccc1-c1ocnc1C(=O)Nc1ccc(N2CCOCC2)cc1N1CCOCC1	5	-5	74*	-14	-1	-5
c1ccc2c(c1)ccn1c(Cc3ccsc3)c(C3CCCCC3)nc21	5	6	21*	3	3	14
CCCCOc1ccc(S(=O)(=O)n2c(C)nc3ccccc32)cc1	1	0	43*	-2	-3	6
COc1cc(C)c(NC(=O)C(=S)NCCc2ccccc2)cc1C	6	-4	-3	12	3	-1
Cc1cc(=O)oc2c3c(ccc12)OC/C3=N/N	22*	-1	6	-10	2	5
CCN1CCN(C(CCc2ccccc2)C(=O)NC2CCCCC2)CC1 (configuration not stated)	0	-2	-1	8	-1	2
CCn1cc(C(=O)NCCCN2CCN(C)CC2)c(=O)c2cc(S(=O)(=O)N3CCc4ccccc4C3)ccc21	6	-6	41*	-4	-1	0
O=c1cc(CSc2nnc(NC3CCCCC3)s2)nc2sccn12	-3	3	3	-4	-8	2
CNc1ccc(-c2cccc(C(=O)N3CCOCC3)c2)cn1	1	-3	3	0	0	-2
NS(=O)(=O)c1ccc(N/N=C/c2ccc(O)cc2O)c([N+](=O)[O-])c1	-1	-1	-1	13	-4	18
CCCCOc1ccc(Nc2cc(Cl)ccc2C(=O)O)cn1	7	12	22*	-8	-3	1
CC(C)c1ccc(NC2CCCN(C(=O)CN3CCCCC3=O)C2)cc1 (configuration not stated)	6	0	2	0	5	-4
N=C(N)SCc1ccc(O)c([N+](=O)[O-])c1	2	0	38*	-6	1	-8
Cc1ccc2c(c1)N(CC(=O)NC1CCCC1)C(=O)c1cccnc1O2	6	5	3	5	1	10
SMILES	TCR-CD3 inh	MBD2 DNA inh	UHRF1 MBD2 ctr	ASAP1 GAP inh	LEDGF integ inh	ARFGAP1 inhibitor
O=C(COc1ccc(OCc2ccccc2)cc1)NN=C1CCCC1	9	13	34*	10	5	2
O=C(N/N=C/c1cc(Br)cc(Br)c1O)c1cccc(S(=O)(=O)N2CCOCC2)c1	9	-3	-2	4	-1	6
Nc1nc(SCc2ccccc2)c2ncn(CCO)c2n1	2	1	0	-3	-2	-3
O=C(N/N=C/c1ccccc1O)c1ccc2c(c1)OCO2	0	8	4	14	-1	-1
CCOC(=O)C1=C(COC(=O)COc2ccc(C#N)cc2)NC(=O)NC1C (configuration not stated)	-1	11	22*	17	8	1
CCOC(=O)c1ccc(/C=C2\c3ccccc3C(=O)N2c2ccccc2)cc1F	2	3	-4	8	-1	12
CCOC(=O)C1=C(COC(=O)[C@@H](NC(=O)c2cccc(C)c2)C(C)C)NC(=O)NC1C (some centres not stated)	-1	3	21*	7	-2	5
Cc1ccc(NC(=O)CN2C(=O)N/C(=C/c3cc(C)n(-c4cccc(C(=O)O)c4)c3C)C2=O)cc1	5	8	37*	-8	26*	-22
CC1CC(C)CN(C(=O)C(C)N(C)CC(=O)Nc2ccccc2Cl)C1 (configuration not stated)	-1	-7	-2	-11	4	2
CC(C)OC(=O)c1ccc(N2CCN(c3ccc(F)cc3)CC2)nc1	-3	-1	1	0	2	9
CCCc1ccc(Oc2c(-c3ccc(O)c(C)c3O)n[nH]c2C)cc1	0	1	0	-2	-2	8
O=C(NCCCc1ccccc1)O[C@@H]1CC[C@@]23CCCN2C(=O)CCC[C@H]3C1	.	-3	5	.	1	.
O=C(O)c1cn2c3c(ccc(Cl)c3c1=O)OCC2	0	6	-1	9	-1	-2
Cc1cc(C(=O)COC(=O)c2ccc(O)cc2)c(C)n1-c1ccccc1F	-2	12	21*	7	-1	-3
O=C(Nc1ccc2c(c1)C(=O)NC2=O)c1cccc(C(F)(F)F)c1	2	7	21*	18	4	7
COC(=O)[C@@]1(Sc2ccc(C)cc2)CC(=O)N[C@@H]1c1ccc(C(F)(F)F)cc1	1	8	23*	-5	-2	3
COc1ccc(-c2nc3c4ccccc4ccn3c2Cc2ccsc2)cc1OC	0	12	21*	7	-1	1
C[C@@H]1CN([C@H](C)CO)S(=O)(=O)c2ccc(Br)cc2O[C@H]1CN(C)C(=O)C1CC1	1	6	21*	1	-1	1
